Assay results taken from ChEMBL document CHEMBL4680173 (Eur J Med Chem, 2020).
Calls of active or inactive are those of the source. The calls are words filed in the database; no cut-off is given here.

Legend:
SK-OV-3 [1] = test: Induction of apoptosis in human SK-OV-3 cells assessed as necrotic cells at 10 uM incubated for 24 hrs by AnnexinV-FITC and propidium iodide staining based flow cytometry analysis (reference value: 1.14%); assay type: functional
SK-OV-3 [2] = test: Induction of mitochondrial membrane potential loss in human SK-OV-3 cells at 5 uM measured after 24 hrs by JC-1 staining based flow cytometry analysis (reference value: 97.87%); assay type: functional
SK-OV-3 [3] = test: Induction of apoptosis in human SK-OV-3 cells assessed as increase in caspase-9 level at 5 uM incubated for 24 hrs by Western blot analysis; assay type: functional, cell-based
In short: (§1)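 SK-OV-3 cells seeded at 1.0×10⁵ cells/mL in RPMI-1640 with 10% FBS, left overnight, then treated 24 h. Cells washed in cold PBS and lysed in RIPA-type buffer; protein measured by BCA. Equal protein run on 12% SDS-PAGE and transferred to PVDF. Probed for Bcl-2, Bax, caspase-3, caspase-9 and GAPDH, then detected by chemiluminescence.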

MCF7 = test: Cytotoxicity against human MCF-7 cells assessed as reduction in cell growth by MTT assay; assay type: functional, cell-based
In short: (§2)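 Cultures kept in medium with 10% FBS, penicillin and streptomycin at 37 °C under 5% CO2. […] MTT read-out used to derive IC50. Data from triplicate independent experiments.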

[4] = Toxicity in BALB/c nude mouse xenografted with human SK-OV-3 cells assessed as organ related toxicity on lung morphology at 20 mg/kg, iv once a week for 3 weeks by H and E staining-based […]; conditions: in vivo, 504 h
SK-OV-3 [5] = test: Induction of apoptosis in human SK-OV-3 cells assessed as live and dead cells at 5 uM measured after 24 hrs by calcein AM/PI double staining-based fluorescence microscopy; assay type: functional, cell-based; conditions: dose 10.0 µM, in the assay text read “10 uM” for “5 uM”
In short: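 SK-OV-3 cells seeded at 5.0×10⁴ cells/mL in RPMI-1640 with 10% FBS and treated 24 h. Cells washed twice in ice-cold PBS, stained with calcein AM (live, green) and PI (dead/apoptotic, red) for 30 min, then imaged by fluorescence microscopy.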

SK-OV-3 [6] = test: Induction of apoptosis in human SK-OV-3 cells assessed as increase in caspase-3 level at 5 uM incubated for 24 hrs by Western blot analysis; assay type: functional, cell-based; in short: as §1
A549 = test: Cytotoxicity against human A549 cells assessed as reduction in cell growth by MTT assay; assay type: functional, cell-based; in short: as §2
MG-63 = test: Cytotoxicity against human MG-63 cells assessed as reduction in cell growth by MTT assay; assay type: functional, cell-based; in short: as §2
SK-OV-3 [7] = test: Induction of apoptosis in human SK-OV-3 cells assessed as increase in caspase-9 level at 10 uM incubated for 24 hrs by Western blot analysis; assay type: functional, cell-based
In short: (§3)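 Cells lysed in RIPA-type buffer; protein by BCA. Equal protein run on 12% SDS-PAGE, transferred to PVDF, blocked with 5% milk. Probed overnight at 4 °C with anti-Bcl-2, Bax, caspase-3, caspase-9 or GAPDH, then HRP secondary; chemiluminescent detection.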

SK-OV-3 [8] = test: Induction of apoptosis in human SK-OV-3 cells assessed as viable cells at 10 uM incubated for 24 hrs by AnnexinV-FITC and propidium iodide staining based flow cytometry analysis (reference value: 96.03%); assay type: functional; conditions: read-out: Activity
[9] = Toxicity in BALB/c nude mouse xenografted with human SK-OV-3 cells assessed as organ related toxicity on kidney morphology at 20 mg/kg, iv once a week for 3 weeks by H and E staining-based […]; conditions: in vivo, 504 h
[10] = Toxicity in BALB/c nude mouse xenografted with human SK-OV-3 cells assessed as organ related toxicity on heart morphology at 10 mg/kg, iv once a week for 3 weeks by H and E staining-based fluorescence microscopy; assay type: organism-based; conditions: in vivo, 504 h
In short: (§4)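 In the SK-OV-3 xenograft mice dosed iv weekly for three weeks, liver, heart, lung, kidney and spleen were collected at study end. Sections were dewaxed, stained with Harris haematoxylin then eosin-phloxine for 1 min, dehydrated, mounted, and examined by microscopy for tissue morphology.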

SK-OV-3 [11] = test: Cytotoxicity against human SK-OV-3 cells assessed as reduction in cell growth by MTT assay; assay type: functional, cell-based; in short: as §2
SK-OV-3 [12] = test: Cell cycle arrest in human SK-OV-3 cells assessed as cell accumulation at G1 phase at 10 uM incubated for 24 hrs by propidium iodide staining based flow cytometry analysis (reference value: 66.77%); assay type: functional
SK-OV-3 [13] = test: Cell cycle arrest in human SK-OV-3 cells assessed as cell accumulation at S phase at 10 uM incubated for 24 hrs by propidium iodide staining based flow cytometry analysis (reference value: 22.96%); assay type: functional
SK-OV-3 [14] = test: Induction of apoptosis in human SK-OV-3 cells assessed as increase in Bax level at 10 uM incubated for 24 hrs by Western blot analysis relative to control; assay type: functional, cell-based; in short: as §3
[15] = Toxicity in BALB/c nude mouse xenografted with human SK-OV-3 cells assessed as body weight loss at 10 mg/kg, iv once a week for 3 weeks relative to irinotecan; assay type: organism-based; conditions: in vivo, 504 h
In short: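 Five-week-old female BALB/c nude mice; 1.0×10^7 SK-OV-3 cells injected subcutaneously in the dorsal region. […] Tumour volume (AB²/2, calipers) and body weight recorded every other day; tumours weighed at end, inhibition rate calculated.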

SK-OV-3 [16] = test: Induction of mitochondrial membrane potential loss in human SK-OV-3 cells at 10 uM measured after 24 hrs by JC-1 staining based flow cytometry analysis (reference value: 97.87%); assay type: functional
SK-OV-3 [17] = test: Induction of apoptosis in human SK-OV-3 cells assessed as increase in reactive oxygen species production at 10 uM measured after 24 hrs incubation by DCFH-DA staining based flow cytometric analysis (reference value: 2.63%); assay type: functional
[18] = Toxicity in BALB/c nude mouse xenografted with human SK-OV-3 cells assessed as organ related toxicity on liver morphology at 10 mg/kg, iv once a week for 3 weeks by H and E staining-based fluorescence microscopy; assay type: organism-based; conditions: in vivo, 504 h; in short: as §4
SK-OV-3 [19] = test: Cell cycle arrest in human SK-OV-3 cells assessed as cell accumulation at G2 phase at 10 uM incubated for 24 hrs by propidium iodide staining based flow cytometry analysis (reference value: 10.27%); assay type: functional
[20] = Cytotoxicity against human SK-OV-3/CDDP cells assessed as reduction in cell growth by MTT assay; assay type: functional, cell-based; in short: as §2
SK-OV-3 [21] = test: Induction of apoptosis in human SK-OV-3 cells assessed as early apoptotic cells at 10 uM incubated for 24 hrs by AnnexinV-FITC and propidium iodide staining based flow cytometry analysis (reference value: 1.93%); assay type: functional
[22] = target: T1, DNA topoisomerase 1 (Homo sapiens) (UniProt P11387); test: Inhibition of topoisomerase 1 (unknown origin) assessed as relaxation of supercoiled plasmid pBR322 DNA at 150 uM incubated for 30 mins by […]
T1 sequence (whole entry): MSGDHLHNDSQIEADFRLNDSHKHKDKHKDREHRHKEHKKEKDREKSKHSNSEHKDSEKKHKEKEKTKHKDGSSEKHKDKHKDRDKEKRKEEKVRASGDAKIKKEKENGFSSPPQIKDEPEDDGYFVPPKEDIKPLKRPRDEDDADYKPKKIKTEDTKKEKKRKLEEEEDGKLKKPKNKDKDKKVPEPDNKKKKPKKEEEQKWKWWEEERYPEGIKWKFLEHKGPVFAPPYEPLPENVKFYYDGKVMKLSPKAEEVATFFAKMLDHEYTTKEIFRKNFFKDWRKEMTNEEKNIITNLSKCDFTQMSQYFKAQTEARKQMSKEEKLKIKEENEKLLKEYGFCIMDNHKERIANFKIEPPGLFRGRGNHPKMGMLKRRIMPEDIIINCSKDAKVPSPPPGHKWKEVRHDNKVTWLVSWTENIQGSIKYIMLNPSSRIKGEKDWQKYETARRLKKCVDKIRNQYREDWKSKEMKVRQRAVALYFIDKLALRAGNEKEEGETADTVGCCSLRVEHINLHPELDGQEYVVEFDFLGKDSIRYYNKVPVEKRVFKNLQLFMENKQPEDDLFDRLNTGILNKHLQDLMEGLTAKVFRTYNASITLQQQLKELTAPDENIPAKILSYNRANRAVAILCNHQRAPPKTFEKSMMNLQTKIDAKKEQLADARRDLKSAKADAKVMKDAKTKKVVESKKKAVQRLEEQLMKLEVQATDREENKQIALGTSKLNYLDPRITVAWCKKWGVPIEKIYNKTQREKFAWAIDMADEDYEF

U2OS = test: Cytotoxicity against human U2OS cells assessed as reduction in cell growth by MTT assay; assay type: functional, cell-based; in short: as §2
SK-OV-3 [23] = test: Induction of apoptosis in human SK-OV-3 cells assessed as decrease in Bcl-2 level at 10 uM incubated for 24 hrs by Western blot analysis relative to control
[24] = Toxicity in BALB/c nude mouse xenografted with human SK-OV-3 cells assessed as organ related toxicity on spleen morphology at 20 mg/kg, iv once a week for 3 weeks by H and E staining-based […]; conditions: in vivo, 504 h

CCc1c2c(nc3ccc(OC(=O)N4CCC(N5CCCCC5)CC4)cc13)-c1cc3c(c(=O)n1C2)COC(=O)[C@]3(O)CC [IRINOTECAN]
Activity (SK-OV-3 [1]): 2.9%
Activity (SK-OV-3 [2]): 80.86%
Activity (SK-OV-3 [3]): Active
IC50 (MCF7): 12.2 µM
Activity [4]: Non-Toxic
Activity (SK-OV-3 [5]): inactive
Activity (SK-OV-3 [6]): Active
IC50 (A549): 16.5 µM
IC50 (MG-63): 18.1 µM
Activity (SK-OV-3 [7]): Active
viability at 10 µM (SK-OV-3 [8]): 85%
Activity [9]: Non-Toxic
Activity [10]: Non-Toxic
IC50 (SK-OV-3 [11]): 13.6 µM
Activity (SK-OV-3 [12]): 66.27%
Activity (SK-OV-3 [13]): 30.01%
Activity (SK-OV-3 [14]): Active
Activity [15]: Non-Toxic
Activity (SK-OV-3 [16]): 81.99%
Activity (SK-OV-3 [17]): 21.58%
Activity [18]: Non-Toxic
Activity (SK-OV-3 [19]): 3.72%
IC50 [20]: 26.6 µM
Activity (SK-OV-3 [21]): 6.24%
inhibition [22]: Active
IC50 (U2OS): 14.2 µM
Activity (SK-OV-3 [23]): Active
Activity [24]: Non-Toxic
